Rows were chosen to be rich in hits. Some 3.6% of all compounds tested hit in one or more screens of this group.
T cruzi inh – blocks replication of Trypanosoma cruzi | T. cruzi beta-gal in NIH3T3, luminescence, 90 h | inhibition, % (no concentration beside the values) | actives 1.4% (n = 300,000);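 active = mean inhibition across valid replicates above about 55%, limit read from the data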;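 also: signal also drops with host cell toxicity which is not excluded here; 0% = plate median of DMSO wells and 100% = zero luminescence signal; higher percent means less beta-gal luminescence so fewer parasites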
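assay system = mouse NIH/3T3 fibroblasts infected with β-gal-expressing T. cruzi Tulahuen C4 | input = 5,000 NIH/3T3 host cells per well | buffer or medium = DMEM plus 2% FBS | timing = 3 h host attachment, then at least 90 h co-culture | measured by = GalScreen luminescence, 60 min | evaluation = luminescence reflecting intracellular parasite burden, expressed as percent inhibition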
SKKanGAS inh – inhibitors of SKKanGAS S. pyogenes growth in kanamycin (SK-promoter or general growth effect) | BacTiter-Glo, 6 h | inhibition, % at 7.5 µM | actives 1.3% (n = 300,000);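 active = mean replicate score, as percent of positive control median, at least 50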;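 also: strain carries kanamycin resistance gene driven by streptokinase promoter and grows in 40 µg/ml kanamycin; loss of luminescence reflects streptokinase promoter inhibition or plain growth inhibition; 0% = median of DMSO wells and 100% = positive control at its reference dose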
HIF activator – HIF pathway transcriptional activation. U2OS HRE-luciferase reporter, luminescence; normalized: DMSO 0%, desferrioxamine 100%. activation, % at 7.5 µM (by protocol). actives 0.32% (n = 300,000). AID 1910;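 active = mean activation of at least 10% of the iron chelator positive control signal, with at least half of replicates also reaching 10%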
Beta apoptosis – beta cell apoptosis inhibition. INS-1E cytokine-induced death, ATP luminescence, 48 h; percent of positive-control rescue, neutral wells zero. protection from apoptosis, % (test concentration not listed). actives 0.8% (n = 300,000);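 active = Every replicate reaches about 75%, or at least half do and their mean reaches it too, limit read from the data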;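 also: 0% = cytokine-treated negative control wells and 100% = positive control rescue; higher means more ATP so stronger rescue from cytokine killing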
CSC inhib – blocks cancer stem cells; cancer stem cell-like cells viability, luminescence; inhibition, % at 7.5 µM; actives 1.1% (n = 300,000); in the data active = inhibition above about 75%; tested in HMLE shEcad cells
PfHsp90 yeast 2 – inhibits growth of yeast expressing Plasmodium falciparum Hsp90; S. cerevisiae expressing PfHsp90, BacTiter-Glo ATP, 48 h; yeast lacking PDR1 and PDR3 efflux regulators; inhibition, % at 9.4 µM; actives 0.32% (n = 310,000);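 active = every replicate shows inhibition above about 80%, whatever the replicate mean, limit read from the data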;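 also: 0% = DMSO neutral controls and 100% = 20 µM radicicol positive controls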
* hit, by the source's call; . = not tested or not shown.

SMILES | T cruzi inh | SKKanGAS inh | HIF activator | Beta apoptosis | CSC inhib | PfHsp90 yeast 2
CCn1c(SCC(=O)Nc2nc(-c3ccc(C)cc3)cs2)nnc1-c1ccccc1 | 13 | 21 | 3 | -6 | 19 | -6
O=C(Nc1nnc2n1CCS2)c1ccc(Br)o1 | -17 | 1 | 0 | -1 | -9 | -8
Cc1ccc(SC(=O)c2c(C)noc2-c2cc(C)on2)cc1 | -2 | 6 | 0 | -33 | 81* | -5
CS(=O)(=O)Nc1ccc(C2=NN(C(=O)C3CCCCC3)C(c3cccs3)C2)cc1 (centres undefined) | -10 | 83* | 0 | -1 | -2 | -42
CC(=O)Nc1nc2ccccc2n1Cc1ccccc1Cl | 47 | 52* | 0 | -7 | 33 | -28
O=C(NN=Cc1c(O)ccc2ccccc12)c1ccncc1 | . | . | . | . | . | -17
CC(C)(C)c1ccc(C(=O)NC(=S)NNC(=O)COc2ccccc2)cc1 | -18 | 91* | 1 | 0 | 23 | 3
CCOC(=O)C1=C(c2ccccc2)NC(=O)NC1c1cc(Cl)c(O)c(OC)c1 (centres undefined) | -2 | 0 | 0 | -3 | 4 | -1
COc1cc(/C=C/c2nc(-c3ccccc3O)n[nH]2)cc(OC)c1OC | -1 | -13 | 1 | 8 | 51 | -33
O=C(Nc1nc2ccccc2n1Cc1ccccc1)c1ccco1 | 21 | 55* | 0 | 14 | 21 | -51
O=C(/C=C/c1ccc(OC(F)F)cc1)Nc1cccc(S(=O)(=O)NC2=NCCCCC2)c1 | 3 | -3 | 2 | -3 | 18 | -8
Cc1ccc(N2C(=O)C3C4C=CC(CC4)C3C2=O)cc1[N+](=O)[O-] (centres undefined) | 2 | -4 | 0 | -1 | -8 | -5
Cc1ccc(NC(=O)c2cc(-c3cccc(O)c3)on2)cc1C | 14 | 0 | 4 | 2 | 80* | 12
C=CCn1cnc2c(c1=O)c1nc3ccccc3nc1n2/N=C/c1cc(OC)c(OC)c(OC)c1 | 16 | 40 | 0 | 102* | 41 | -10
COc1cc(/C=N\Nc2nc3ccccc3[nH]2)cc(OC)c1OC | 35 | 94* | 0 | 12 | 6 | 5
O=C1c2ccccc2C2=Nc3ccccc3SC(c3cccc(F)c3)C12 (centres undefined) | 56* | 79* | 4 | 12 | 6 | -73
Nc1ccc(N2CCN(c3ccc(F)cc3)CC2)cc1 | 23 | 1 | -1 | 14 | 7 | -19
O=C1CN(C(=O)COc2ccc(Cl)cc2Cl)c2ccccc2N1 | -3 | -7 | 1 | -1 | -6 | -4
COc1cc(NC(=O)c2cnc(N)s2)cc(C(=O)Nc2cccc(C(F)(F)F)c2)c1 | 7 | 12 | -1 | 3 | 50 | .
Cc1ccc(N2CCN(CC(O)COc3cccc4ccccc34)CC2)cc1 (centres undefined) | -10 | 5 | 0 | -1 | 2 | 14
CC1CCc2c(sc3nc(C4CC4)nc(N4CCN(C(=O)c5ccco5)CC4)c23)C1 (centres undefined) | 34 | 58* | 1 | 98* | 37 | 0
COc1ccc(NS(=O)(=O)c2ccc(O)c(NC(=O)c3cc4c(C)nn(-c5ccc(F)cc5)c4s3)c2)cc1 | -6 | 109* | 0 | 12 | 114* | -31
CC(C)C(NC(=O)C1CCCCC1)C(=O)NCCc1ccccc1 (centres undefined) | -10 | -4 | -1 | -4 | -2 | 15
O=C(NCC1CCCN(Cc2ccccc2F)C1)c1cccc(C(F)(F)F)c1 (centres undefined) | 66* | 4 | 0 | -3 | 4 | 21
N#Cc1ccc(C(=O)Nc2cc(S(=O)(=O)Nc3ccc(Cl)cc3)ccc2N2CCCCC2)cc1 | 30 | 10 | -1 | 12 | 35 | -14
Nc1ccc(C23CC4CC(CC(CO)(C4)C2)C3)cc1 | 0 | 4 | 1 | 9 | -12 | 13
O=C(N/N=C/c1ccccc1[N+](=O)[O-])c1cnccn1 | -4 | -2 | 1 | -36 | -19 | 12
Cc1cc(NCCCn2ccnc2)n2nc(-c3ccc(Cl)cc3)cc2n1 | 25 | 8 | 0 | 15 | 27 | -35
Cc1ccc(C)c(S(=O)(=O)NCc2ccc(C(=O)N3CCN(C)CC3)cc2)c1 | . | 3 | . | -3 | 17 | .
Cc1onc(C(=O)NN)c1C(=O)Nc1ncc(C(F)(F)F)cc1Cl | 2 | -4 | 0 | -11 | . | 29
